Where a name gives a salt, the structure may show the parent alone. Non-standard residues stand in square brackets, D forms with d. Residues, ends and D or L forms follow the SMILES beside them. *: point of attachment. dPhe(4-NHCONH2) = NC(=O)Nc1ccc(C[C@@H](N)C(=O)O)cc1; Dihydroorotyl(S) = O=C1C[C@@H](C(=O)*)NC(=O)N1; dPhe(4-Cl) = N[C@H](Cc1ccc(Cl)cc1)C(=O)O; Phe(4-NH2) = Nc1ccc(C[C@H](N)C(=O)O)cc1; d2Nal = N[C@H](Cc1ccc2ccccc2c1)C(=O)O; Lys(iPr) = CC(C)NCCCC[C@H](N)C(=O)O; d3Pal = N[C@H](Cc1cccnc1)C(=O)O
How the values were obtained:
[1] = Degarelix plasma concentration; format: in vivo, healthy men
Summary of the method: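 Single 60-min iv infusion of 2.8 mg in 5% glucose. Plasma sampled predose and at 30, 60, 90, 120, 150, 180 min, 6, 12 and 24 h after infusion start. Assay: validated solid-phase extraction with LC–MS/MS, quantification range 0.500–100 ng/mL (up to 500 ng/mL after dilution), precision and bias within 10%. Parameters from noncompartmental analysis; values below LLOQ or missing were excluded.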

[2] = cited from earlier work
[3] = test system: human ether-a-go-go-related gene (hERG) channel; conditions: preclinical investigations; ref Ferring Pharmaceuticals, unpublished data; cited from earlier work
healthy men = experiment: Safety assessments; format: in vivo
Summary of the method: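 Six-sequence crossover of iv test compound, iv placebo and oral moxifloxacin, with 7–10 day washouts. Adverse events, 12-lead ECG and vital signs were monitored throughout. Clinical chemistry, haematology and urinalysis were run by a central laboratory. Adverse event was defined as any untoward medical occurrence in a participant.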

human GnRH receptor = conditions: cited from earlier work
[4] = test system: QT interval / cardiac repolarisation in healthy men; experiment: Thorough QT/QTc study, 12-lead ECG, QTcF; format: in vivo; conditions: for No. of subjects with ΔQTcF >30 ms / No. of subjects with ΔQTcF >60 ms / No. of subjects with ΔQTcF ≤30 ms / No. of subjects with QTcF >450 ms / No. of subjects with QTcF >480 ms / No. of subjects with QTcF >500 ms / No. of subjects with QTcF ≤450 ms: categorical analysis, degarelix n = 76, moxifloxacin n = 78; for No. of subjects with ΔQTcF >30 ms / No. of subjects with ΔQTcF >60 ms / No. of subjects with ΔQTcF ≤30 ms: change from baseline

Structure (SMILES): CC(=O)N[C@H](Cc1ccc2ccccc2c1)C(=O)N[C@H](Cc1ccc(Cl)cc1)C(=O)N[C@H](Cc1cccnc1)C(=O)N[C@@H](CO)C(=O)N[C@@H](Cc1ccc(NC(=O)[C@@H]2CC(=O)NC(=O)N2)cc1)C(=O)N[C@H](Cc1ccc(NC(N)=O)cc1)C(=O)N[C@@H](CC(C)C)C(=O)N[C@@H](CCCCNC(C)C)C(=O)N1CCC[C@H]1C(=O)N[C@H](C)C(N)=O [degarelix] (Ac-[d2Nal][dPhe(4-Cl)][d3Pal]S[Phe(4-NH2)](Dihydroorotyl(S))[dPhe(4-NHCONH2)]L[Lys(iPr)]P[dA]-NH2)
- Degarelix concentration at 24 h relative to Cmax ([1]; 24 h after start of degarelix 2.8 mg iv administration): < 10%
- Cmax ([1]; male, human, plasma, iv, 2.8 mg): 222 ng/mL
- Median maximal degarelix plasma concentration ([1]; single dose 2.8 mg infused iv over 60 min at constant rate): approximately 220 ng/mL
- Median peak concentration ([2]; single subcutaneous administration of 240 mg, prostate cancer): 66 ng/mL
- Half-life ([2]; subcutaneous administration, slow-release phase from in situ depot): several weeks
- Effect on hERG channel [3]: no effect
- Intensity of AEs (healthy men; after degarelix treatment): mild intensity
- Number of AEs reported (healthy men; after each treatment): 27
- Mean changes in placebo-corrected HR, PR and QRS durations (healthy men; degarelix 2.8 mg iv): did not show any clinically relevant results
- Affinity and selectivity towards the human GnRH receptor (human GnRH receptor): high affinity and selectivity
- No. of subjects with ΔQTcF >30 ms [4]: 3 (4%) n (%)
- No. of subjects with ΔQTcF >60 ms [4]: 0 n (%)
- No. of subjects with ΔQTcF ≤30 ms [4]: 73 (96%) n (%)
- No. of subjects with QTcF >450 ms [4]: 0 n (%)
- No. of subjects with QTcF >480 ms [4]: 0 n (%)
- No. of subjects with QTcF >500 ms [4]: 0 n (%)
- No. of subjects with QTcF ≤450 ms [4]: 76 (100%) n (%)
- One-sided 95% upper confidence boundaries for ΔΔQTcF at any of the nine timepoints ([4]; degarelix 2.8 mg iv over 60 min, 24-h period after start of infusion): ≤ 10 ms
- Mean maximum baseline-corrected difference versus placebo in QTcF ([4]; degarelix 2.8 mg iv over 60 min, time-matched): < 4 ms
- Slope of concentration-response effect on QTcF compared with placebo ([4]; repeated measures ANCOVA, 677 observations from 79 subjects): slightly negative slope

Structure (SMILES): COc1c(N2C[C@@H]3CCCN[C@@H]3C2)c(F)cc2c(=O)c(C(=O)O)cn(C3CC3)c12 [moxifloxacin, moxifloxacin hydrochloride]
- Subjects reporting AEs (healthy men; 80 subjects randomised, after each treatment): 22 (28%) n (%)
- Number of AEs reported (healthy men; after each treatment): 29
- No. of subjects with ΔQTcF >30 ms [4]: 15 (19%) n (%)
- No. of subjects with ΔQTcF >60 ms [4]: 0 n (%)
- No. of subjects with ΔQTcF ≤30 ms [4]: 63 (81%) n (%)
- No. of subjects with QTcF >450 ms [4]: 2 (3%) n (%)
- No. of subjects with QTcF >480 ms [4]: 0 n (%)
- No. of subjects with QTcF >500 ms [4]: 0 n (%)
- No. of subjects with QTcF ≤450 ms [4]: 76 (97%) n (%)
- QTc prolongation produced by positive control ([4]; moxifloxacin 400 mg oral): ≥ 5 ms
- Lower bound of 98.3% CI for ΔΔQTcF (moxifloxacin vs placebo) ([4]; moxifloxacin 400 mg single oral dose, at 2.5, 3 and 6 h, assay sensitivity): exceeded 5 ms
